# Source: PubChem BioAssay
# CCR6 antag: CCR6 (human) receptor antagonism; P51684; CHO-K1 CCR6 PathHunter beta-arrestin, luminescence, CCL20-stimulated; inhibition, % at 20 µM; hit rate 0.49% among 340,000;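 active = compounds whose inhibition of the agonist-driven luminescence signal at 20 µM reaches about 50%, limit read from the data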;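 note: cells stimulated with CCL20 at 14 nM final; plate controls were DMSO with CCL20 for no effect and DMSO without agonist for full effect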
# Target sequence (P51684 whole entry, looked up): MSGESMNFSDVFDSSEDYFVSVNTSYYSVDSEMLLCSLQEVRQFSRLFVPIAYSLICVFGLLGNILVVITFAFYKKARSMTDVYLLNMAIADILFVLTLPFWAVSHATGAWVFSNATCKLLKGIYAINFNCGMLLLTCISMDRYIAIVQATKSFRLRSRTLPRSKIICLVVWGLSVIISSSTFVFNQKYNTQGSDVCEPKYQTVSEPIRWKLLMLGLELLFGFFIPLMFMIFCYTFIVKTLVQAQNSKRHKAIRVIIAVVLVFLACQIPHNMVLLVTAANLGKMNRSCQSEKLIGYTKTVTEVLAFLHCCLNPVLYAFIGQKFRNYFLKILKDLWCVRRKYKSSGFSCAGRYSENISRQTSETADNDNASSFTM
# APJ antagonist: antagonists of human APJ apelin receptor; P35414; CHO-K1 APJ beta-arrestin complementation, luminescence; inhibition, % at 20 µM; hit rate 0.32% among 330,000;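 active = inhibition above about 40% at 20 µM, limit read from the data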;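 note: cells challenged with 10 nM apelin-13 agonist together with compound; plate controls were apelin-13 plus DMSO wells for no effect and DMSO wells lacking apelin-13 for full effect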
# EBI2 antag: EBI2 (human) antagonism | P32249 | EBI2 beta-arrestin recruitment, luminescence, 7a,25-OHC stimulated | inhibition, % at 5 µM | hit rate 0.81% among 360,000 | AID 651636; in the data active = inhibition above about 38%;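 note: enzyme fragment complementation signal reports receptor beta-arrestin coupling in cells; 0% = agonist plus DMSO wells and 100% = wells without agonist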
# CXCR6 block: inhibitors of human CXCR6 receptor. hit rate 0.36% among 360,000. AID 602244. CHO-K1 PathHunter CXCR6 beta-arrestin, luminescence. inhibition, % at 20 µM; in the data active = inhibition above about 34%, passing the limit was not always enough;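 note: antagonist mode with CXCL16 agonist at 10 nM final; 0% = 10 nM CXCL16 with DMSO and 100% = unstimulated wells without agonist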
# APJ ag: activates the human apelin receptor APJ; AID 2520; P35414; CHO-K1 APJ PathHunter beta-arrestin, luminescence; 0% DMSO wells, 100% apelin; activation, % at 20 µM; hit rate 0.11% among 330,000;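 active = activation more than six SD over the plate average, tested at 20 µM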;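 note: 0% = DMSO alone and 100% = apelin-13 at 10 nM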
#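 Test system: CHO-K1 APJ beta-arrestin complementation cell line | Compound: Single test compound dose, 20 µM final, 1% DMSO | Incubation: Compound 90 min 25 °C, reagent 1 h | Measured by: beta-gal luminescence | Read-out basis: APJ–arrestin association signal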
# APJ antag conf: confirmation of human APJ apelin receptor antagonists; shares compounds with APJ antagonist; APJ beta-arrestin recruitment, luminescence, antagonist mode; inhibition, % at 20 µM; hit rate 66% among 950; AID 2766; in the data active = inhibition above about 50%
# CXCR6 antag conf: CXCR6 antagonism confirmation, single concentration. shares compounds with CXCR6 block. CHO-K1 CXCR6 PathHunter beta-arrestin, luminescence. inhibition, % at 20 µM. hit rate 65% among 700. AID 602409;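 active = mean inhibition over four retests above 40%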;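 note: receptor stimulated with 10 nM CXCL16 agonist; beta-galactosidase fragment complementation upon beta-arrestin recruitment to receptor; plate controls were CXCL16 plus DMSO for no effect and DMSO without CXCL16 for full effect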
# An asterisk follows results filed as active; . = no result shown. In the library only some 1.5% were active in any assay of this set; here they are far more common.
SMILES,CCR6 antag,APJ antagonist,EBI2 antag,CXCR6 block,APJ ag,APJ antag conf,CXCR6 antag conf
Oc1cccc2ccc(/C=C/c3c(F)cccc3Cl)nc12,56*,44*,8,47*,-7,32,58*
Cn1cnc([N+](=O)[O-])c1S(=O)(=O)c1ccc(Cl)cc1,50,.,3,42*,.,.,69*
CCC(=O)N1CCN(c2cc(C)ccc2C)CC1,-8,17,4,2,-8,.,.
CC(=O)NC(c1ccccc1)c1cc(Cl)c2cccnc2c1O (stereo unspecified),9,-6,9,6,-6,.,.
Cc1cccc(CSc2cccc3cccnc23)c1,72*,56*,45*,66*,-14,84*,74*
CC(C)c1ccc(NC(=O)Cc2c(C(=O)O)n(C)c3ccccc23)cc1,-7,-14,9,-8,-1,.,.
CCC1=NN(C(=O)c2ccc([N+](=O)[O-])cc2)C(O)(c2ccccc2)C1 (stereo unspecified),82*,45*,10,64*,-10,71*,42*
COc1ccc(C(=O)Nc2ccc(OCC(=O)N3CCOCC3)cc2)c(OC)c1OC,3,3,4,2,6,.,.
COc1ccc(C(C)=O)cc1Cn1c(C)c(C(=O)NCc2ccc3c(c2)OCO3)sc1=O,.,.,-3,1,.,.,.
O=C(C=P(c1ccccc1)(c1ccccc1)c1ccccc1)c1ccccc1-c1ccccc1C(=O)C=P(c1ccccc1)(c1ccccc1)c1ccccc1,88*,.,3,71*,.,.,39
COC(=O)c1ccc(C)c(-n2c(=O)n(Cc3ccccc3)c(=O)c3[nH]cnc32)c1,64*,61*,22,66*,-9,122*,49*
C=CC[n+]1c(-c2ccc(Cl)cc2Cl)csc1Nc1c(C)n(C)n(-c2ccccc2)c1=O,82*,54*,39,64*,-10,87*,66*
O=[N+]([O-])c1c(Nc2ccc(O)cc2)cc(Cl)c2nonc12,107*,96*,94*,107*,-14,126*,109*
Cc1ccccc1Nc1ncnc(N)n1,2,-5,-7,-9,1,.,.
Cn1c(=O)n(C)c2cc(S(=O)(=O)Nc3cc(Cl)ccc3O)ccc21,-6,-44,-15,-24,2,.,.
CC(C)c1cc(C(=O)OCC(=O)NC2CCS(=O)(=O)C2)c(O)c(C(C)C)c1 (stereo unspecified),.,.,-1,4,.,.,.
O=C1c2cccc3c([N+](=O)[O-])ccc(c23)C(=O)N1c1ccc(Cl)cn1,76*,49*,44*,54*,-5,83*,42*
COc1ccc(Nc2ccnc3ccccc23)cc1,-6,4,8,-8,-4,.,.
CCCC(=O)OCCNc1cc(Sc2nc3ccccc3[nH]2)c2nonc2c1[N+](=O)[O-],118*,87*,7,94*,-7,126*,103*
c1csc(-c2nc(N3CCOCC3)c3ccccc3n2)c1,16,-1,8,8,-1,.,.
C=CCn1c(SCc2ccccc2F)nc2cc(C(=O)O)ccc2c1=O,1,-1,9,2,-5,.,.
CC1(C)CC(=O)C(C=Nc2ccc(O)c(N=CC3=C(O)CC(C)(C)CC3=O)c2)=C(O)C1,-14,-11,-3,22,0,.,.
Cc1ccc(CS(=O)(=O)c2ncc(Cl)c(C(=O)Nc3ccc(OC(F)F)cc3)n2)cc1,71*,42*,43,76*,-5,52*,67*
CC(C)(C)OC(=O)N[C@@H](C(=O)OC(C)(C)C)c1ccc2c(c1)OCO2,19,13,1,-2,-4,.,.
Cc1cc(C)c2c(=O)n3c(nc2c1)C(Cc1ccccc1)NC(=O)c1cccnc1-3 (stereo unspecified),.,.,20,2,.,.,.
O=C(N/N=C(\c1ccccc1)c1cccnc1)c1cccc(F)c1,101*,70*,21,83*,-17,88*,94*
C=CCn1c(=O)c2c(nc3n2CC(C)CN3c2cccc(OC)c2)n(C)c1=O (stereo unspecified),59*,48*,22,49*,-8,77*,51*
